Rows were chosen to be rich in hits. Some 1.5% of all compounds tested hit in one or more screens of this group.
Myeloid diff MLP = induction of myeloid progenitor differentiation, primary screen, cell-based, flow cytometry, MLPCN library; calls only at 10 µM; ER-HoxA9 myeloid progenitors, lysozyme-GFP differentiation; AID 624256, 2012; 360,000 compounds, 1% hits;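 active means normalized GFP-positive differentiation at or above the plate's own cutoff, the solvent-only control mean plus 3 SD; inconclusive means no clear call, values can overlap the other calls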;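 further: cells exposed to compound for four days before flow analysis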
SENP1 FRET inh = human SENP1 catalytic domain inhibitors, primary screen, biochemical, FRET, uHTS; AID 624204, 2012; 360,000 compounds, 0.21% hits; Sentrin-specific protease 1 (Homo sapiens), Q9P0U3; recombinant SENP1 catalytic domain, CyPet-SUMO1-YPet FRET cleavage; inhibition, % at 10 µM;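 active means inhibition at least 30% at 10 µM, raw YFP signal under a set limit, fluorescence ratio 0.5 to 1.5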;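 further: 0% = enzyme with DMSO and 100% = no enzyme wells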
Target sequence (Q9P0U3 419-644 limits assumed): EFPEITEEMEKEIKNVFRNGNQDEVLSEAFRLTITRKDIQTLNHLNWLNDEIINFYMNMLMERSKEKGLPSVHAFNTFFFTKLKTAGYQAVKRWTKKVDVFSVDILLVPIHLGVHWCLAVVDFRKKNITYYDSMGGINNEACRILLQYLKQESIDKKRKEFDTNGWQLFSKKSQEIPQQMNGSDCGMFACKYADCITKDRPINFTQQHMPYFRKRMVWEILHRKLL
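Test system: human SENP1 catalytic domain; medium: Tris pH 8 buffer plus EDTA, NaCl, BME, BSA, NP40, catalase; incubation: 50 min reaction at room temperature; technique: FRET, CFP and YFP emission; controls: no-enzyme low control and enzyme-plus-DMSO high control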
Platelet DG rel = inhibitors of platelet dense granule secretion, primary screen, cell-based, MLPCN, human platelets | AID 1663, 2009 | human platelet-rich plasma, SFLLRN dense granule ATP release, luminescence | inhibition, %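 (compounds screened at 7.5 µM in platelet-rich plasma)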 | 300,000 compounds, 0.22% hits;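 active means mean replicate score, as percent of positive control, at or above 50; inconclusive means mean below 50 but at least one replicate at or above 50; inactive means mean and every replicate below 50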
VLA-4 inh = inhibition in human VLA-4 binding assay, primary screen, VLA-4 allosteric modulator project, MLPCN library, flow cytometry, VLA-4 expressing cells | inhibition, % (about 7 µM as worked out from the volumes in the protocol) | ligand binding flow cytometry | AID 2557, 2010 | 330,000 compounds, 0.2% hits; in the data active means inhibition above about 50%
* hit, by the source's call; i = inactive; u = inconclusive; x = no result given; + = active, no number.

SMILES	Myeloid diff MLP	SENP1 FRET inh	Platelet DG rel	VLA-4 inh
COc1ccccc1OCC(=O)NNC(=O)Nc1ccccc1	i	0	-1	8
COC(=O)CN(C)C(=O)c1cccc(OC2CCN(S(=O)(=O)N(C)C)CC2)c1	i	2	13	4
O=C1OC(Nc2ccc3c(c2)OCO3)c2ccccc21 (stereo not given)	+	0	1	-2
N#CCCN(C(=O)COC(=O)CCc1c[nH]c2ccccc12)c1ccc(F)cc1	i	1	u	-4
Cc1cccn2c(=O)c(C=O)c(NCc3ccccc3)nc12	+	-2	7	7
Cc1nn(S(=O)(=O)c2ccccc2)c(C)c1S(=O)(=O)N1CCC(C)CC1	i	2	2	23
O=C(CSc1ccc2nnc(-c3cccnc3)n2n1)Nc1ccccc1	i	2	-1	-11
CCCCN(CCCC)c1nc2ccccc2nc1C(C#N)C(=O)NCCCOC (stereo not given)	i	10	-40	9
COc1ccc(NS(=O)(=O)c2cccc(C(=O)NNC(=O)CNC(=O)c3ccccc3)c2)cc1	i	3	-4	-24
O=C(O)c1cc(S(=O)(=O)N2CCN(C(c3ccccc3)c3ccccc3)CC2)ccc1Cl	i	0	-3	4
Cc1cn([C@H]2C[C@H](O)[C@@H](/C=C/C(=O)NCc3ccco3)O2)c(=O)[nH]c1=O	+	0	x	x
CN(CC(=O)Nc1ccccc1Br)C(=O)C(Cc1ccccc1)NC(=O)c1ccccc1 (stereo not given)	i	1	59*	-7
CC(C)(C)c1nc(CN2CCOCC2)ccc1O	i	-1	0	2
O=C(O)CS(=O)(=O)c1ccc(C(F)(F)F)cn1	+	0	-6	5
Cc1cc(-c2ccccc2C(=O)O)on1	i	0	-6	9
O=C(O)CN1C(=O)/C(=C\c2ccc(OC(=O)c3ccco3)cc2)SC1=S	i	39*	14	-13
CCCn1c(SCC(=O)Nc2cccc(F)c2)nc(O)cc1=O	i	2	x	-7
CCCCN(C(=O)c1cc(-c2ccncc2)nc2ccccc12)c1c(N)n(CC(C)C)c(=O)[nH]c1=O	i	-24	x	3
CCOC(=O)N1CCN(C(=O)CCCN2C(=O)CSc3nc(C)cc(C)c32)CC1	i	1	53*	-2
Cc1nc2ncccn2c1-c1csc(NCc2ccco2)n1	+	3	3	2
O=C(NCCNC(=O)Nc1ccc(Cl)cc1)Nc1ccc(Cl)cc1	+	1	x	x
COC(=O)C(C)SC1=N/C(=C/c2ccc(-n3cncn3)cc2)C(=O)N1 (stereo not given)	i	-60	0	10
CN(C(=O)Cn1nnc(-c2cccc(C(F)(F)F)c2)n1)C1CCCCC1	i	-2	70*	4
COC(=O)c1ccccc1Oc1cc(C(F)(F)F)nc(-c2ccccn2)n1	i	4	u	5
O=C(/C=C/c1ccc(Cl)cc1)c1cccnc1	i	1	x	14
SMILES	Myeloid diff MLP	SENP1 FRET inh	Platelet DG rel	VLA-4 inh
COC(=O)c1c(C)[nH]c(C)c1C(=O)c1ccccc1Cc1ccccc1	+	1	-1	-2
CCOC(=O)N1CCc2c(sc(NC(=O)c3ccc(S(=O)(=O)N4CCCC4)cc3)c2C#N)C1	i	-29	5	8
CCN1CCN(c2ccc(NC(=O)c3cc(OC)c(OC)c(OC)c3)cc2)CC1	i	2	6	-6
CN(Cc1ccccc1)Cc1nc2c([nH]1)c(=O)n(C)c(=O)n2C	+	2	0	9
CC(C)(C)C(=O)Nc1cc(NC(=O)C(C)(C)C)cc(C(=O)Nc2cc(C(=O)O)cc(C(=O)O)c2)c1	i	3	-10	12
CCCCOc1ccc(-c2cc(C(=O)NNC(=S)NCC)c3ccccc3n2)cc1	i	3	77*	-5
Cc1c(Cl)cccc1NC(=O)CNC(=O)Cc1c[nH]c2ccccc12	i	-11	x	1
O=C(O)c1cc(O)ccc1O	i	-1	x	x
CC(=O)c1cccc(-n2nnnc2SCC(=O)N2CCCC2)c1	i	0	50*	-1
OC(CN1C2=NCCN2c2ccccc21)c1ccc(Br)cc1 (stereo not given)	+	3	7	9
COc1ccc(/C=N/Nc2snc(SC)c2C#N)cc1OC	x	-1	52*	-5
O=C(CN1CCN(S(=O)(=O)c2ccc(F)cc2)CC1)Nc1ccc(F)cc1F	+	0	-9	25
COc1ccccc1NC(=O)c1ccc2c(O)c(S(=O)(=O)c3ccccc3)c(=O)[nH]c2c1	i	-4	1	-1
CC(C)CCN1CC(O)=C(c2nc3ccccc3[nH]2)C1=N	i	-4	4	-1
COc1ccc(S(=O)(=O)NCC(=O)NCc2cc(=O)n(C)c(=O)n2C)cc1C	+	0	-4	4
NS(=O)(=O)c1ccc(N/N=C/c2cn(-c3ccccc3)nc2-c2ccccc2)c([N+](=O)[O-])c1	i	5	12	-14
CC(C1CC2CCC1C2)N1CC(O)=C(c2nc3ccccc3[nH]2)C1=N (stereo not given)	+	-57	1	-24
O=C(CCl)NNC(=O)c1c(O)c2ccccc2[nH]c1=O	+	-1	3	4
CCOC(=O)N1CCN(C(=O)CN(C2CCCCC2)S(=O)(=O)c2ccc(Cl)cc2)CC1	+	0	-1	-2
Cc1cccc(OCC(=O)NCCCNC(=O)c2ccc(C)nc2)c1	i	2	-6	-7
O=S(=O)(c1ccc2oc(=S)[nH]c2c1)N1CCCCC1	+	0	-3	-9
O=C(NCCC(=O)N1CCC2(CC1)NCCc1[nH]cnc12)c1cccc(Cl)c1	i	3	-4	5
O=C1c2ccccc2S(=O)(=O)N1CC(O)Cn1ccc2ccccc21 (stereo not given)	+	12	10	1
Cc1cccc(C=Nc2ccc3c4c(cccc24)CC3)c1O	+	54	-6	-102
O=C1N/C(=C\c2ccc(O)cc2)C(=O)c2ccccc21	i	15	80*	-2
SMILES	Myeloid diff MLP	SENP1 FRET inh	Platelet DG rel	VLA-4 inh
COC(=O)c1nn(-c2ccc(-c3ccccc3)cc2)cc1O	i	-8	64*	12
O=C1OC(/C(=C\Nc2ccc(F)cc2F)[N+](=O)[O-])c2ccccc21 (stereo not given)	i	-1	-6	9
COC(=O)CSc1nnc(-c2ccc(NS(=O)(=O)c3ccccc3)cc2)o1	+	0	30	25
CN(C)c1ccc(/C=C2\CCC/C(=C\c3ccccc3)C2=O)cc1	+	-25	-10	i
COc1cc2c(cc1OC)CN(c1nc(CN3CCOCC3)nc3sc4c(c13)CCCC4)CC2	+	-6	-6	-10
Cc1ccc2nc(NCCNC(=O)c3ccccc3)c(C#N)cc2c1	+	-32	1	-14
CCCCNC1=CC(=O)C(=O)c2ccccc21	+	1	7	9
